According to ChEMBL document CHEMBL5120833, “Structure-based design of novel donepezil-like hybrids for a multi-target approach to the therapy of Alzheimer's disease” (Eur J Med Chem, 2022):
Activity calls are given as the source filed them. The rule behind the calls is not given here.

Experiments:
Acetylcholinesterase [1] = biological target: T1, Acetylcholinesterase (Homo sapiens, UniProt P22303); assay: Inhibition of human AChE by Ellman's spectrophotometric method
Cholinesterase [2] = biological target: T2, Cholinesterase (Homo sapiens, UniProt P06276); assay: Inhibition of human BuChE by Ellman's spectrophotometric method
T2 sequence (P06276 whole entry): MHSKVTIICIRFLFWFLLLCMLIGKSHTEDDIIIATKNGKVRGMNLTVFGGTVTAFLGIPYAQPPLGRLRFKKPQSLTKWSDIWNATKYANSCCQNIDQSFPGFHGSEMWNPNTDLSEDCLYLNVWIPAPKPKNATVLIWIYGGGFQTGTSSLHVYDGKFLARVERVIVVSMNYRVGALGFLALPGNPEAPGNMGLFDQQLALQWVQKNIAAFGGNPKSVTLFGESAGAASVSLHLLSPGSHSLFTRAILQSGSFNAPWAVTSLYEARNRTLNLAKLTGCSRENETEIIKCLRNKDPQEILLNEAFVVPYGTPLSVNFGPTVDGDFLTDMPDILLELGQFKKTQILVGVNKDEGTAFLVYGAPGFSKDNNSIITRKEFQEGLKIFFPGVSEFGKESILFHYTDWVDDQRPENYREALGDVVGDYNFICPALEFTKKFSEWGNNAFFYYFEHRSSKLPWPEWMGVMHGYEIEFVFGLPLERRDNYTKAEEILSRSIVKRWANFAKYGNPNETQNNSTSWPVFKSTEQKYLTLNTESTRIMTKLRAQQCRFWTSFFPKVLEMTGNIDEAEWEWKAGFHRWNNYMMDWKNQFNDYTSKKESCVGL
Summary of the method: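 Human BChE, modified Ellman spectrophotometric assay in 96-well format. Incubations were run in duplicate. IC50 was determined for inhibitors giving >60% inhibition, from seven final concentrations (10⁻⁵ to 10⁻¹¹ M) diluted in work buffer from a 1000 μM DMSO stock. Values are the mean ± SEM of three independent experiments.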

[3] = biological target: T3, Fatty-acid amide hydrolase 1 (Homo sapiens, UniProt O00519); assay: Inhibition of human recombinant FAAH using AMC-AA as substrate preincubated with enzyme for 10 mins followed by substrate addition for 2 hrs by fluorometric analysis
T3 sequence (O00519 whole entry): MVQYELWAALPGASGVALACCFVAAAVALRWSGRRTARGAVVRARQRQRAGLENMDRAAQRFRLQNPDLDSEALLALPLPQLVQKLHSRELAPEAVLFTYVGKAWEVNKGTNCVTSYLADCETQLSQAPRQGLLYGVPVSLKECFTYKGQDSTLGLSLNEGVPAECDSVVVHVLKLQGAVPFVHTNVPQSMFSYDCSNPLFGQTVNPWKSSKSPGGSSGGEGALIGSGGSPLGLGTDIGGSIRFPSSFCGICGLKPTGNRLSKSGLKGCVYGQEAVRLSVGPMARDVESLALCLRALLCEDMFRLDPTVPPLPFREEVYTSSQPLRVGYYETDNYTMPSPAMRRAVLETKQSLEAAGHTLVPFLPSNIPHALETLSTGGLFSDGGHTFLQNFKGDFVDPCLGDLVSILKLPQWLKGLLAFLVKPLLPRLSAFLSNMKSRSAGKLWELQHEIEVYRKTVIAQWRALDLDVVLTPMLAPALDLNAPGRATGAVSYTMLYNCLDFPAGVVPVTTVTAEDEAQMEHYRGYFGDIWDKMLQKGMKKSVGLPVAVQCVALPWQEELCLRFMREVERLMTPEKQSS
Summary of the method: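 Human recombinant FAAH preincubated with inhibitor at several concentrations for 10 min at room temperature with orbital shaking in Tris-HCl 125 mM, Na2EDTA 1 mM, pH 9.0. AMC-AA substrate (5 µM final) added, then 2 h at 37 °C with fluorescence read every 30 s (ex 340, em 450 nm). Percent inhibition taken against no-inhibitor and no-enzyme wells. IC50 given as mean ± SEM of at least two independent triplicate runs.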

Acetylcholinesterase [4] = biological target: T1, Acetylcholinesterase; assay: Potency index, ratio of donepezil IC50 to test compound IC50 for inhibition of human AChE by Ellman's spectrophotometric method
Homo sapiens = species on record: Homo sapiens; assay: Selectivity index, ratio of IC50 for human BuChE to IC50 for human AChE
[5] = Cytotoxicity against human SH-SY5Y cells assessed as inhibition of cell viability incubated for 24 hrs by MTT assay; assay type: toxicity, cell-based
Summary of the method: (§1)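 Cells from ATCC; SH-SY5Y grown in 1:1 MEM/Ham's F12, HepG2 in MEM with NEAA, both with 10% heat-inactivated FBS, glutamine, penicillin-streptomycin, 37 °C, 5% CO2. Seeded 10,000-25,000 cells/well, next day exposed to half-log serial dilutions (100 µM to 100 nM) in 1% DMSO final, with untreated controls. After 24 or 48 h, MTT 0.5 mg/mL for 3–4 h at 37 °C; formazan dissolved in DMSO/EtOH 1:1, absorbance 570 nm.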

[6] = Cytotoxicity against human SH-SY5Y cells assessed as inhibition of cell viability incubated for 48 hrs by MTT assay; assay type: toxicity, cell-based; summary of the method: as §1
[7] = Cytotoxicity against human HepG2 cells assessed as inhibition of cell viability incubated for 24 hrs by MTT assay; assay type: toxicity, cell-based; summary of the method: as §1
[8] = Cytotoxicity against human HepG2 cells assessed as inhibition of cell viability incubated for 48 hrs by MTT assay; assay type: toxicity, cell-based; summary of the method: as §1
Cholinesterase [9] = biological target: T2, Cholinesterase; assay: Potency index, ratio of donepezil IC50 to test compound IC50 for inhibition of human BuChE by Ellman's spectrophotometric method
[10] = Metal chelating activity assessed as Cu2+-compound complex formation by measuring global formation constant, log(beta)(CumHhLl) in 30% DMSO/water medium by pH potentiometric analysis
Summary of the method: (§2)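 Cu2+ binding measured by pH-potentiometric titration in 30% w/w DMSO/H2O at 25.0 ± 0.1 °C, ionic strength 0.1 M KCl, with 0.08 M KOH as titrant. Ligand concentration was 4.4×10^-4 M, with Cu:L ratios of 0:1, 1:1 and 1:2. Glass and Ag/AgCl electrodes were checked by HCl/KOH calibration (Gran's method), pKw 14.66. Protonation and complex stability constants came from fitting the data to an equilibrium model.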

[11] = Metal chelating activity assessed as Cu2+-compound complex formation at Cu2+:compound concentration ratio of 1:1 to 1:2 in 30% DMSO/water medium by pH potentiometric analysis; summary of the method: as §2
[12] = Metal chelating activity assessed as compound-Zn2+ complex formation at compound:Zn2+ concentration ratio of 1:1 in DMSO-d6/D2O medium by 1H-NMR analysis
[13] = Metal chelating activity assessed as compound-Cu2+ complex formation at stoichiometric ratio of 1:1 in 30% w/w DMSO/H2O medium by ESI-MS spectral analysis
Summary of the method: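 ESI-MS on an ion-trap instrument in positive and negative ion modes of Cu2+:ligand 1:1 solution in 30% w/w DMSO/H2O. Ligand concentration 2.6×10^-4 M, pH 5.68. Spray voltage ±4.5 kV, capillary temperature 280 °C, N2 sheath gas.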

[14] = Protonation constant of the compound, logKi in 30% w/w DMSO/H2O medium; assay type: physicochemical
Summary of the method: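 pH-potentiometric titration in 30% w/w DMSO/H2O at 25.0 ± 0.1 °C, ionic strength 0.1 M KCl, titrant 0.08 M KOH, ligand 4.4×10^-4 M. Glass and Ag/AgCl electrodes conditioned in DMSO/water mixtures and calibrated by HCl/KOH titration (Gran's method); pKw 14.66. Stepwise protonation constants obtained by fitting the titration data.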

[15] = biological target: Amyloid-beta precursor protein (Homo sapiens) (UniProt P05067); assay: Inhibition of amyloid beta (1 to 40) (unknown origin) aggregation at 100 uM incubated for 2 hrs by Thioflavin T based fluorometric assay
Amyloid-beta precursor protein (Homo sapiens), sequence (P05067 whole entry): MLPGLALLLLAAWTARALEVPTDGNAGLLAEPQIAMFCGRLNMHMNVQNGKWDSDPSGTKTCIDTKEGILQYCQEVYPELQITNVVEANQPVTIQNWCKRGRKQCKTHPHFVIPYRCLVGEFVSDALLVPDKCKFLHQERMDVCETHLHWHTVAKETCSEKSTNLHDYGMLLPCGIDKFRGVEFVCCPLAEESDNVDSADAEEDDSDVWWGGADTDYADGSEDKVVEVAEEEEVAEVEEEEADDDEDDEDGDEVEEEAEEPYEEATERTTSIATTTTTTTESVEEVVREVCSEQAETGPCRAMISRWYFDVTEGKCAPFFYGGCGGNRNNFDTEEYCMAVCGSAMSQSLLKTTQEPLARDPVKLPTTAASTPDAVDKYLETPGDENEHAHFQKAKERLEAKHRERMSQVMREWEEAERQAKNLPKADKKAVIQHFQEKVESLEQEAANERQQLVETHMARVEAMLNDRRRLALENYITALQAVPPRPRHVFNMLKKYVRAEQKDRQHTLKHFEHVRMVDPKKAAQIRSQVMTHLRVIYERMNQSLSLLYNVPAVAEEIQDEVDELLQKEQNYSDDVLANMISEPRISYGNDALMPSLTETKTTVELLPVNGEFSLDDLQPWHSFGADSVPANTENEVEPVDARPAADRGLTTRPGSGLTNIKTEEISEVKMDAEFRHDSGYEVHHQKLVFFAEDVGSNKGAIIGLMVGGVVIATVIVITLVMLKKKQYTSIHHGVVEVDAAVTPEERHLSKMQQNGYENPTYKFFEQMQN
Summary of the method: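 Aβ40 (30 µM final) co-incubated with inhibitor (100 µM final) in PBS pH 7.4 containing 2% HFIP, 2 h at 25 °C. Thioflavin T (25 µM) then added and fluorescence read. Run in triplicate, reported as mean ± SEM.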

Cholinesterase [16] = biological target: T2, Cholinesterase; assay: Inhibition of human BuChE at 10 uM by Ellman's spectrophotometric method
Summary of the method: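 Percent inhibition of human BChE at a fixed 10 μM inhibitor concentration, by modified Ellman spectrophotometric assay in 96-well format. Incubations were run in duplicate. Values are the mean ± SEM of three independent experiments.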

T1 sequence (P22303 whole entry): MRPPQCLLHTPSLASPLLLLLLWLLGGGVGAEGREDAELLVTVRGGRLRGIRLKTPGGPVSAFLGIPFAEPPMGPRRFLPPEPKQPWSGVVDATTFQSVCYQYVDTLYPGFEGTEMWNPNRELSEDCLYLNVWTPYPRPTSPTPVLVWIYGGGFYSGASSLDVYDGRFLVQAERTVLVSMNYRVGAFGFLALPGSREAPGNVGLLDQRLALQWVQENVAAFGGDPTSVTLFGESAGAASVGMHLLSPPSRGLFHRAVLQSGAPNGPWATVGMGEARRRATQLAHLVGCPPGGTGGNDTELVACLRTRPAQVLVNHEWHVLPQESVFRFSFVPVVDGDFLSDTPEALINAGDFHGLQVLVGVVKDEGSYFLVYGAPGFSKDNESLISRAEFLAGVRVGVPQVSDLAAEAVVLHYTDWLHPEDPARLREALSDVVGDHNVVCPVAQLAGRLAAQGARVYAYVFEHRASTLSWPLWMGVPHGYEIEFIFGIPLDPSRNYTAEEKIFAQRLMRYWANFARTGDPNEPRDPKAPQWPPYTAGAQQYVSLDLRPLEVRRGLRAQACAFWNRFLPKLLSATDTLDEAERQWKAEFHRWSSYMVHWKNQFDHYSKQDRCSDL

Row | SMILES | IC50 (Acetylcholinesterase [1]) [nM] | IC50 (Cholinesterase [2]) [µM] | IC50 [3] [µM] | inhibition (Cholinesterase [16]) [%] | further results
1 | O=C(COc1ccccc1C(F)(F)F)NCC1CCN(Cc2ccccc2)CC1 | 767 | 1.02 | 38.2 | – | –
2 | Cc1cc(Br)cc(C)c1OCC(=O)NCCN1CCN(Cc2ccccc2)CC1 | 90 | 4.1 | 40.8 | – | –
3 | O=C(COc1ccc(Cl)cc1[N+](=O)[O-])NCCN1CCN(Cc2ccccc2)CC1 | 0.8 | 1.41 | 41.6 | – | Ratio IC50 (Acetylcholinesterase [4]): 21; Ratio IC50 (Homo sapiens): 1760; IC50 at 24 h [5]: > 100 µM; IC50 at 48 h [6]: > 100 µM; IC50 at 24 h [7]: > 100 µM; IC50 at 48 h [8]: > 100 µM; Ratio IC50 (Cholinesterase [9]): 3; log(activity) [10]: -1.81; Activity [11]: Active; Activity [12]: Active; Activity [13]: Active; log(activity) [14]: 2.89
4 | O=C(COc1ccc([N+](=O)[O-])cc1)NCCN1CCN(Cc2ccccc2)CC1 | 42 | – | 43.9 | – | inhibition [15]: 30%
5 | O=C(Oc1ccc([N+](=O)[O-])cc1)N1CCN(Cc2cccc(Oc3ccccc3)c2)CC1 | – | – | 0.019 | – | –
6 | O=C(COc1ccc(-c2ccccc2)cc1)NCC1CCN(Cc2ccccc2)CC1 | 1700 | 5.58 | 23.3 | – | –
7 | O=C(COc1ccc(Cl)cc1)NCC1CCN(Cc2ccccc2)CC1 | 1680 | 5.61 | 20.9 | – | inhibition [15]: 30%; IC50 at 24 h [5]: > 100 µM; IC50 at 48 h [6]: > 100 µM; IC50 at 24 h [7]: > 100 µM; IC50 at 48 h [8]: > 100 µM
8 | O=C(COc1ccc([N+](=O)[O-])cc1)NCC1CCN(Cc2ccccc2)CC1 | 509 | – | 28.5 | 24 | –
9 | O=C(COc1ccc(Cc2ccccc2)cc1)NCC1CCN(Cc2ccccc2)CC1 | 1270 | – | 21.9 | 37 | –
10 | O=C(COc1ccc(Cc2ccccc2)cc1)NCCN1CCN(Cc2ccccc2)CC1 | 993 | – | 23.6 | 29 | –
11 | O=C(COc1cc(F)ccc1[N+](=O)[O-])NCC1CCN(Cc2ccccc2)CC1 | 103 | – | 28.1 | 54 | –
12 | Cc1cc(Br)cc(C)c1OCC(=O)NCC1CCN(Cc2ccccc2)CC1 | 595 | 2.22 | 28.6 | – | –
13 | COc1ccc(OCC(=O)NCC2CCN(Cc3ccccc3)CC2)cc1 | 880 | – | 40.8 | 55 | –
14 | O=C(COc1ccc(-c2ccccc2)cc1)NCCN1CCN(Cc2ccccc2)CC1 | 735 | 0.969 | 63.9 | – | –
15 | O=C(COc1ccc(Cl)cc1[N+](=O)[O-])NCC1CCN(Cc2ccccc2)CC1 | 122 | 4.7 | 23.3 | – | –
16 | COc1ccc(OCC(=O)NCCN2CCN(Cc3ccccc3)CC2)cc1 | 300 | – | 51.9 | 25 | inhibition [15]: 30%
17 | O=C(COc1ccc(CCc2ccccc2)cc1)NCC1CCN(Cc2ccccc2)CC1 | 135 | 5.08 | 23.8 | – | –
18 | O=C(COc1ccc(CCc2ccccc2)cc1)NCCN1CCN(Cc2ccccc2)CC1 | 900 | – | 16.8 | 45 | inhibition [15]: 30%; IC50 at 24 h [5]: 27.8 µM; IC50 at 48 h [6]: 34.8 µM; IC50 at 24 h [7]: 41.6 µM; IC50 at 48 h [8]: 15.8 µM
19 | O=C(COc1cc(F)ccc1[N+](=O)[O-])NCCN1CCN(Cc2ccccc2)CC1 | 2.8 | 5.01 | 49.6 | – | Ratio IC50 (Acetylcholinesterase [4]): 6; Ratio IC50 (Homo sapiens): 1790; IC50 at 24 h [5]: > 100 µM; IC50 at 48 h [6]: > 100 µM; IC50 at 24 h [7]: > 100 µM; IC50 at 48 h [8]: > 100 µM
20 | O=C(COc1ccc(Cl)cc1)NCCN1CCN(Cc2ccccc2)CC1 | 189 | 2.15 | > 100 | – | inhibition [15]: 30%
21 | O=C(COc1ccccc1C(F)(F)F)NCCN1CCN(Cc2ccccc2)CC1 | 136 | 0.503 | 55.1 | – | –
